# According to PMC2857556 (Cytoskeleton (Hoboken, N.J.), 2010):
# Like-named read-outs stand apart in the source and are kept apart here. No end group written: not given here.
# B1: profilin: Yeast profilin (Pfy1) purified from E. coli (protein, UniProt P07274 1-126, looked up)
# Profilin: MSWQAYTDNLIGTGKVDKAVIYSRAGDAVWATSGGLSLQPNEIGEIVQGFDNPAGLQSNGLHIQGQKFMLLRADDRSIYGRHDAEGVVCVRTKQTVIIAHYPPTVQAGEATKIVEQLADYLIGVQY
# B2: fragment of Srv2/CAP containing the WH2 domain (a.a. 253-373): purified fragment of Srv2/CAP from an earlier study (Mattila et al., 2004) (protein, UniProt P17555 253-373, looked up, fragment)
# chain: MAQSTKNTGATSSPSPASATAAPAPPPPPPAPPASVFEISNDTPATSSDANKGGIGAVFAELNQGENITKGLKKVDKSQQTHKNPELRQSSTVSSTGSKSGPPPRPKKPSTLKTKRPPRKE
# How the values were obtained:
# [1] = system: F-actin; test: F-actin co-sedimentation; type: binding; conditions: co-sedimentation assays, data not shown
# [2] = system: G-actin; test: Interaction of WH2 peptides with G-actin; type: binding
# [3] = system: actin; test: Steady state actin critical concentration; type: biochemical; conditions: for steady state critical concentration for actin assembly (Cc): saturating Srv2 or WH2 peptide, actin alone Cc = 0.21
# [4] = system: Cof1-bound ADP-actin monomers; test: Nucleotide exchange on Cof1-bound ADP-actin monomers; type: biochemical, rabbit
# In short: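 Rabbit muscle ADP-actin (2 μM) was kept in G-buffer without ATP (10 mM Tris pH 7.5, 0.2 mM CaCl2, 0.2 mM DTT). It was mixed with 20 mM Tris pH 8.0, 50 mM NaCl, alone or containing Cof1 and/or varying full-length Srv2 (yeast profilin from E. coli where used), then added to ε-ATP. The fluorescence rise at 350/410 nm was monitored for at least 600 s.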
# [5] = system: F-actin; test: Pi release assay of steady state actin filament turnover in the presence of Cof1; type: biochemical, rabbit; conditions: 8 μM actin, 25°C
# In short: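 Cof1 and full-length Srv2 were premixed with 2 mM MgCl2, 0.5 mM ATP, 50 mM KCl, 0.2 mM MESG and 0.1 units PNP. Rabbit muscle actin monomers were added to start polymerization. Once the reaction reached steady state, Pi release was read for 15 min. After path-length correction, steady-state slopes were obtained by linear fit.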
# [6] = Fluorescence-monitored urea denaturation; type: physicochemical
# In short: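 Full-length 6xHis-tagged wild type and mutant Srv2 were expressed in E. coli BL21-RP (DE3), purified by IMAC then Superose 6 gel filtration in 20 mM Tris pH 8.0, 50 mM NaCl, 1 mM DTT, and stored at -80°C. Unfolding was followed by fluorescence as a function of urea concentration, with fluorescence normalized.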
# [7] = biological target: Rabbit skeletal muscle actin, monomeric (G-actin) (rabbit) (UniProt P68135); test: inhibition of nucleotide exchange on actin
# [8] = biological target: Rabbit skeletal muscle actin, monomeric (G-actin) (rabbit) (UniProt P68135); test: inhibition of nucleotide exchange on actin; remark: listed apart in the source
# [9] = system: NBD-labeled G-actin; conditions: ref Mattila et al., 2004; cited from earlier work
molecule,measurement,setting,value
"306-349: WH2 domain-containing peptide of Srv2, a.a. 306-349 (GIGAVFAELNQGENITKGLKKVDKSQQTHKNPELRQSSTVSSTG; UniProt P17555 306-349, looked up, fragment)",binding affinity for F-actin (in words),[1],Neither WH2 peptide showed any detectable binding affinity for F-actin
same,interaction with G-actin (in words),[2],both WH2 peptides interacted with G-actin
Srv2-WT: full-length 6xHis-tagged wild type yeast Srv2/CAP protein purified from E. coli,steady state critical concentration for actin assembly (Cc),[3]; data not shown,2.4 µM
same,increase of critical concentration versus actin alone,"[3]; versus actin alone, data not shown",10 fold
same,Srv2 concentration of peak effect on nucleotide exchange rate,"[4]; 2 μM ADP-G-actin, 5 μM Cof1, 25°C (Fig. 7A)",300 to 400 nM
same,effect on actin turnover (Pi release) (in words),"[5]; 4 μM Cof1, 0-500 nM protein",increased the rate of turnover in a concentration-dependent manner
same,"rate increase of actin turnover (Pi release), peak","[5]; 4 μM Cof1, Srv2 0-500 nM, 360 nm (Fig. 8A)",4 fold
same,folding / stability by urea denaturation (in words),[6],folded correctly
same,urea concentration of unfolding,[6],~ 5 M urea
"Srv2/CAP WH2 peptide (a.a. 295-349), wild type (from UniProt P17555 295-349) (domain or fragment)",Kd,[7],1500 nM
same,Kd,[8],1400 nM
"WH2 peptide: 6xHis-tagged WH2 domain of S. cerevisiae Srv2, a.a. 295-349, purified from E. coli (TPATSSDANKGGIGAVFAELNQGENITKGLKKVDKSQQTHKNPELRQSSTVSSTG; also: 6xHis tag, end not given here)",effect on steady state critical concentration (in words),[3]; actin + WH2 versus actin alone,did not alter the steady state critical concentration for actin assembly
same,steady state critical concentration for actin assembly (Cc),[3]; data not shown,0.26 µM
same,binding affinity for F-actin (in words),[1],Neither WH2 peptide showed any detectable binding affinity for F-actin
same,interaction with G-actin (in words),[2],both WH2 peptides interacted with G-actin
B1,"effect on nucleotide exchange on Cof1-bound ADP-actin, protein alone (in words)","[4]; 2 μM ADP-G-actin, 5 μM Cof1, 50 μM ε-ATP, 25°C",no detectable activity
same,effect of profilin on Srv2-WT promotion of nucleotide exchange (in words),"[4]; 5 μM yeast profilin with 400 nM full-length Srv2-WT, 5 μM Cof1 (Fig. 7F)",does not enhance Srv2’s effects
B2,binding affinity for NBD-labeled G-actin (in words),[9],no detectable binding affinity for NBD-labeled G-actin
